Reference: ChEMBL document CHEMBL2390832, “Synthesis and activity evaluation of tilorone analogs as potential anticancer agents” (Eur J Med Chem, 2013)
Counter-ions that a name gives are not always drawn. The source made the active and inactive calls. The calls are words filed in the database; no cut-off is given here.

Tests used:
HEK-293T = test: Cytotoxicity against human HEK293T cells after 48 hrs by MTT assay; assay type: cell-based
Outline: (§1)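 Cells seeded at 1 × 10⁴/well in DMEM with 10% FBS and left overnight at 37 °C, 5% CO₂. Five concentrations (1 µM–100 µM) diluted in DMEM were added and incubated for 48 h. MTT (10 µl of 5 mg/ml) was then added for 4 h at 37 °C. Formazan was dissolved in DMSO and absorbance read at 490 nm. At least three parallel runs; IC50 by regression analysis.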

Vero = test: Cytotoxicity against African green monkey Vero cells after 48 hrs by MTT assay; assay type: cell-based; conditions: Chlorocebus sabaeus; outline: as §1
A549 [1] = test: Anticancer activity against human A549 cells after 48 hrs by MTT assay; assay type: functional, cell-based; conditions: A549, 48 h; outline: as §1
[2] = Anticancer activity against human Hep3B cells after 48 hrs by MTT assay; assay type: functional, cell-based, Hep 3B2; outline: as §1
HeLa [3] = test: Anticancer activity against human HeLa cells after 48 hrs by MTT assay; assay type: functional, cell-based; outline: as §1
A549 [4] = test: Anticancer activity against human A549 cells at =/> 100 uM after 48 hrs by MTT assay; assay type: functional, cell-based
HeLa [5] = test: Anticancer activity against human HeLa cells at =/> 100 uM after 48 hrs by MTT assay; assay type: functional, cell-based
Hep 3B2 = test: Anticancer activity against human Hep3B cells at =/> 100 uM after 48 hrs by MTT assay; assay type: functional, cell-based

| IC50 (A549 [1]) [µM] | IC50 (HeLa [3]) [µM] | Structure (SMILES) | IC50 (HEK-293T) [µM] | IC50 (Vero) [µM] | IC50 [2] [µM] | Activity (A549 [4]) | Activity (HeLa [5]) | Activity (Hep 3B2) |
| --- | --- | --- | --- | --- | --- | --- | --- | --- |
| 16 | 20.2 | CCN(CC)CC(O)COc1ccc2c(c1)C(=O)c1cc(OCC(O)CN(CC)CC)ccc1-2 (centres undefined) | 56.4 | 48.6 | 21.5 |  |  |  |
| > 100 | > 100 | CCN(CC)CCOc1ccc2c(c1)C(=O)c1cc(OCCCl)ccc1-2 |  |  | > 100 |  |  |  |
| 2.65 | 2.21 | CCCCNCCOc1ccc2c(c1)C(=O)c1cc(OCCNCCCC)ccc1-2 | 11 | 8.89 | 3.34 |  |  |  |
|  |  | O=c1c(-c2ccc(OCCCl)cc2)coc2cc(OCCCl)ccc12 |  |  |  | inactive | inactive | inactive |
| 19.4 | 26.4 | CCN(CC)CCOc1ccc(-c2coc3cc(OCCN(CC)CC)ccc3c2=O)cc1 | 107 | 102 | 35.2 |  |  |  |
| 4.34 | 5.32 | O=c1c(-c2ccc(OCC(O)CN3CCCCC3)cc2)coc2cc(OCC(O)CN3CCCCC3)ccc12 (centres undefined) | 20.2 | 18.5 | 12 |  |  |  |
|  |  | CC(C)SCCOc1ccc2c(c1)C(=O)c1cc(OCCSC(C)C)ccc1-2 |  |  |  | inactive | inactive | inactive |
| 12.6 | 11.7 | CN(C)CC(O)COc1ccc2c(c1)C(=O)c1cc(OCC(O)CN(C)C)ccc1-2 (centres undefined) | 28.3 | 20.9 | 18.3 |  |  |  |
| 2.43 | 1.72 | CC(C)NCCOc1ccc2c(c1)C(=O)c1cc(OCCNC(C)C)ccc1-2 | 13.8 | 14.8 | 8.89 |  |  |  |
| > 100 | > 100 | O=C1c2cc(OCCn3cncn3)ccc2-c2ccc(OCCn3cncn3)cc21 |  |  | > 100 |  |  |  |
| 7.86 | 9.17 | CC(C)(C)NCCOc1ccc2c(c1)C(=O)c1cc(OCCNC(C)(C)C)ccc1-2 | 19.8 | 25.3 | 20.1 |  |  |  |
|  |  | O=c1c(-c2ccc(OCCCBr)cc2)coc2cc(OCCCBr)ccc12 |  |  |  | inactive | inactive | inactive |
|  |  | CCOc1ccc2c(c1)C(=O)c1cc(OCCCl)ccc1-2 |  |  |  | inactive | inactive | inactive |
|  |  | CCOc1ccc2c(c1)C(=O)c1cc(OCCO)ccc1-2 |  |  |  | inactive | inactive | inactive |
| > 100 | > 100 | CCOc1ccc2c(c1)C(=O)c1cc(OCCN(C)C)ccc1-2 |  |  | > 100 |  |  |  |
| 20.6 | 22.2 | CN(C)CCCOc1ccc(-c2coc3cc(OCCCN(C)C)ccc3c2=O)cc1 | 41.9 | 34.9 | 24.4 |  |  |  |
| 1.4 | 1.82 | O=C1c2cc(OCC(O)CN3CCCCC3)ccc2-c2ccc(OCC(O)CN3CCCCC3)cc21 (centres undefined) | 17.9 | 13 | 6.76 |  |  |  |
| 4.26 | 5.17 | CCCN(CCC)CC(O)COc1ccc(-c2coc3cc(OCC(O)CN(CCC)CCC)ccc3c2=O)cc1 (centres undefined) | 39.6 | 35.5 | 6.52 |  |  |  |
| > 100 | 107 | CCOc1ccc2c(c1)C(=O)c1cc(OCCN(CC)CC)ccc1-2 |  |  | 84.8 |  |  |  |
| > 100 | > 100 | O=C1c2cc(OCCn3ccnc3)ccc2-c2ccc(OCCn3ccnc3)cc21 |  |  | > 100 |  |  |  |
| > 100 | > 100 | O=C1c2cc(OCCn3ccnn3)ccc2-c2ccc(OCCn3ccnn3)cc21 |  |  | > 100 |  |  |  |
|  |  | CC(C)(C)SCCOc1ccc2c(c1)C(=O)c1cc(OCCSC(C)(C)C)ccc1-2 |  |  |  | inactive | inactive | inactive |
| 73.5 | 82.4 | CCN(CC)CCCOc1ccc(-c2coc3cc(OCCCN(CC)CC)ccc3c2=O)cc1 |  |  | 76.1 |  |  |  |
| 32.6 | 40 | CCN(CC)CCOc1ccc2c(c1)C(=O)c1cc(OCCN(CC)CC)ccc1-2 [TILORONE HYDROCHLORIDE] | 76.4 | 89.5 | 38.8 |  |  |  |
| 25 | 27.8 | CCN(CC)CC(O)COc1ccc(-c2coc3cc(OCC(O)CN(CC)CC)ccc3c2=O)cc1 (centres undefined) | 52.9 | 60.1 | 30.4 |  |  |  |
| 2.96 | 2.73 | CCCNCCOc1ccc2c(c1)C(=O)c1cc(OCCNCCC)ccc1-2 | 8.59 | 8.47 | 5.17 |  |  |  |
| 7.42 | 6.78 | CCCN(CCC)CC(O)COc1ccc2c(c1)C(=O)c1cc(OCC(O)CN(CCC)CCC)ccc1-2 (centres undefined) | 54 | 57.8 | 9.43 |  |  |  |
